DAGLB inhibitor: blocks human DAGLB lipase activity | Q8NCG7 | HEK293T DAGLB membrane lysate, EnzChek fluorogenic substrate | inhibition, % at 5.17 µM | actives 0.059% (n = 340,000) | AID 504411; in the data active = inhibition above about 34%
Target sequence (Q8NCG7 whole entry, looked up): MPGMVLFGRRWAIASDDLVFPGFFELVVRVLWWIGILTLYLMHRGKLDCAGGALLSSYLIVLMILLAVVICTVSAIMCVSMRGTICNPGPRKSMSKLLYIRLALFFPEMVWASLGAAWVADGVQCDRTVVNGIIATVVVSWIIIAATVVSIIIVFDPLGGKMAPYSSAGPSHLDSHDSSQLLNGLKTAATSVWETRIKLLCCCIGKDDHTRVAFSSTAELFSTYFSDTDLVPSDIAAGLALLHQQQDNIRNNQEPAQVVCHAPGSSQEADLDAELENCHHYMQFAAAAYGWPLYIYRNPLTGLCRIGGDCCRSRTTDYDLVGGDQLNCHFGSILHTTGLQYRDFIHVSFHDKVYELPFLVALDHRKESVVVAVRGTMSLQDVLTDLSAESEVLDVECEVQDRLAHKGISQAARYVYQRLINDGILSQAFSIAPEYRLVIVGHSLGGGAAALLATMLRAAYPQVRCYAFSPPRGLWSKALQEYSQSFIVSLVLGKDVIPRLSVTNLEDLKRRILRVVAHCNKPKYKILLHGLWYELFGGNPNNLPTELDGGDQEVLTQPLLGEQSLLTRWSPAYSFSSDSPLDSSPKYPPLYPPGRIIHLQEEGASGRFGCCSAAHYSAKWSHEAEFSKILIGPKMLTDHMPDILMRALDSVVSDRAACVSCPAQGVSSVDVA
SKN-1 inh: inhibitors of C. elegans SKN-1; C. elegans VP596 Pgst-4::GFP/RFP ratio, acrylamide-induced, 24 h; inhibition, % at 21.8 µM; actives 0.49% (n = 360,000); AID 624304;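 active = interference check ratio from 0.5 to 1.5 plus GFP to RFP signal ratio inhibition reaching or exceeding a fixed threshold, cut at about 30% in these data, passing the limit was not always enough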
MT1-MMP act inh: blocks activation of human MT1-MMP; HT1080 RFP-PRO-GFP cells, GFP/RFP ratio fluorescence, overnight; percent of plate control window, DMSO zero; P50281; actives 0.061% (n = 360,000); GFP/RFP ratio change, % at 20 µM;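 active = GFP/RFP ratio change of at least 30% with cell ATP level not reduced by more than half and red fluorescence within 50% of control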
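Test system: HT1080 cells expressing an RFP-PRO-GFP fluorescent reporter construct / Compound dosing: single-point 20 µM compound, 1% DMSO / Schedule: cells overnight before dosing, compound overnight, 37 °C, 5% CO2 / Evaluation: GFP/RFP fluorescence ratio / Control set: DMSO and RFP-L50D-GFP cell wells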
iPSC survival up: enhancers of human iPSC single-cell survival | hiPSC single-cell survival, ATPlite luminescence; 100% = ROCK inhibitor wells, 0% = DMSO | actives 0.044% (n = 360,000) | survival enhancement, % at 20 µM; in the data active = survival enhancement above about 18%;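 also: cells exposed to compounds for 16 hours before the ATP read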
Cneo AK release: Cryptococcus neoformans lysis via adenylate kinase release | actives 0.2% (n = 360,000) | lysis activity, % at 15 µM | C. neoformans lysis, adenylate kinase release luminescence, 4 h; normalised: neutral wells 0, clomiphene wells 100;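 active = mean lysis activity across replicates of at least 80%, whatever share of replicates individually reach that level; inactive = mean lysis activity below 80%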
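Material – log-phase Cryptococcus neoformans yeast cells · Input – 5 × 10^6 yeast cells/mL · Medium – fresh YPD growth medium · Doses – single compound concentration per well · Timing – static 4 h at 37 °C with compound, 1 h detection · Detection – adenylate kinase release luminescence · Read-out – signal increase indicating cell lysis · Control set – Clomiphene as positive lysis control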
rRNA inh HTS: inhibitors of bacterial rRNA selective over humanized ribosomes; actives 1.6% (n = 350,000); GFP signal change (wild-type ribosome), % (test concentration not listed); E. coli WT GFP vs humanized-ribosome RFP mutants, fluorescence, 24 h; hits give low values; DMSO median 0, no signal -100; AID 720706;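 active = significant combined selectivity score with lowered wild-type GFP, culture density cut under 30%, mutant RFP and density less affected; inactive = any of these conditions unmet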
Numbers stand for hits; . = inactive; / = no result shown. Most compounds without a hit are left out; they make up all but 1.8% or so of the library.

SMILES | DAGLB inhibitor | SKN-1 inh | MT1-MMP act inh | iPSC survival up | Cneo AK release | rRNA inh HTS
CC1(C)NC(=O)N(CCCCOc2ccc(Cl)cc2)C1=O | . | . | . | . | . | /
COc1ccc2c3c([nH]c2c1)[C@@H](CO)N(C(=O)CN(C)C)CC31CN(Cc2ccncc2)C1 | / | / | / | / | / | .
CO[C@@H]1CN(C)C(=O)c2cc(NC(C)=O)ccc2OC[C@@H](C)N(CCc2ccccc2)C[C@@H]1C | / | / | / | / | . | .
Cc1c(Cl)cccc1NC(=S)NCCc1ccc(Cl)cc1 | . | . | . | . | 113 | .
COc1ccc(NC(=S)Nc2ncccc2C)c(OC)c1 | . | . | . | . | . | -31
CCC/C(=C1/c2ccccc2C(=O)N1c1ccccc1)c1c(C)noc1C | / | / | / | / | / | -25
O=S(=O)(c1ccccc1)N1C[C@H]2[C@@H](c3ccccc31)[C@@H](CO)N2Cc1ccccc1 | / | / | / | / | . | -49.1
C[C@@H]1CN([C@@H](C)CO)C(=O)c2cc(NC(=O)Nc3ccccc3)ccc2O[C@@H](C)CCCCO[C@@H]1CN(C)C | / | / | / | / | . | .
CCOC(=O)c1c(C)[nH]c(C(=O)Nc2ccc(NC(C)=O)cc2)c1C | . | . | . | . | / | -26.7
COCCn1c(SCC(=O)Nc2cccnc2Cl)nc2ccccc21 | . | . | . | . | . | .
CCN(CC)C(=O)C1=C(C)N(CCC2=CCCCC2)C(=O)C(CC(=O)NCc2cccc3ccccc23)C1 (stereo not drawn) | . | . | . | . | . | /
COc1cccc(-c2nc(-c3cccs3)no2)c1 | . | 46 | . | . | / | .
COC(=O)c1oc2ccc(Cl)cc2c1-n1cccc1 | . | 37 | . | . | . | /
Cc1ccc(C2(C)NC(=O)N(CCOc3ccccc3)C2=O)cc1 (stereo not drawn) | . | . | . | . | . | -33.1
COc1ccccc1C(=O)NCC(=O)OCC(=O)Nc1cccc(S(=O)(=O)N(C)C)c1 | . | . | . | . | . | .
Cc1ccc(S(=O)(=O)N[C@@H]2CCCN(Cc3ccc(OCCO)cc3)C2)cc1 | / | / | / | / | . | /
COc1ccc(C(=O)N/N=C/c2ccccn2)cc1OC | . | . | . | . | . | -29
CCOC(=O)C(Cc1ccc(O)c([N+](=O)[O-])c1)N1C(=O)c2ccccc2C1=O (stereo not drawn) | . | . | . | . | / | -25.4
CCCOc1ccccc1OCC(=O)Nc1ccc(S(=O)(=O)N2CCCC2)cc1 | . | . | . | . | . | .
Cc1cc(C(=O)CSc2nc3ccccc3[nH]2)c(C)n1Cc1ccco1 | . | . | . | . | . | -34
O=C(CC1CC1)N1[C@H](CO)[C@H]2c3ccccc3N(S(=O)(=O)c3ccccc3)C[C@H]21 | / | / | / | / | . | .
COc1ccc(NC(=O)N(C)C[C@@H]2Oc3ccc(NC(=O)Cc4ccccc4)cc3C(=O)N([C@@H](C)CO)C[C@@H]2C)cc1 | / | / | / | / | . | .
C[C@@H](NC(=O)[C@@H]1Cc2ccccc2CN1)C(=O)Nc1ccc2c(c1)OCO2 | . | . | . | 26 | . | .
O=C(c1cc(COc2ccc(F)cc2Cl)on1)N1CC2C[C@@H]3CC1C[C@H](C2)C3 | . | 35 | . | . | . | .
CC(=O)Nc1ccc(NS(=O)(=O)c2cc([N+](=O)[O-])ccc2C)cc1 | . | . | . | . | / | .
CC(=O)N(C)C[C@@H]1Oc2ncc(C#CCC3CCCC3)cc2C(=O)N([C@@H](C)CO)C[C@H]1C | / | / | / | / | . | .
COc1cccc(CNc2ccc([N+](=O)[O-])cc2Cl)c1O | . | . | . | . | / | -50
CCOC(=O)N1CCN(S(=O)(=O)c2ccc3c(c2)CC(C)N3C(C)=O)CC1 (stereo not drawn) | . | . | . | . | . | -46
CCCCNC(=O)C(COCc1ccccc1)OC(=O)c1ccccc1 (stereo not drawn) | / | / | / | / | . | /

Assay outcomes (PubChem BioAssay)
